According to ChEMBL document CHEMBL2086356, “Identification of a novel family of BRAF(V600E) inhibitors” (J Med Chem, 2012):
Calls of active or inactive are those of the source. No cut-off for these calls is given here.

Columns and labels:
[1] = target: Serine/threonine-protein kinase B-raf (Homo sapiens, UniProt P15056, V600E); assay: Inhibition of human 6x-His tagged BRAF V600E mutant expressed in Sf9 cells by ELISA based kinase assay
Method in brief: (§1)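 Enzyme at about 28–30 nM was preincubated with compound for 1 h at RT, then added to glutathione-plate-bound GST-MEK-His (50 μg/mL). Reaction in HEPES pH 7.0 with MgCl2 and 100 μM ATP ran 30 min at 37 °C. Read-out was anti-phospho-MEK1/2 then HRP chemiluminescence. Run in duplicate or triplicate; IC50 from a four-parameter logistic fit.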

[2] = target: T1, Serine/threonine-protein kinase B-raf (Homo sapiens, UniProt P15056); assay: Inhibition of human 6x-His tagged wild type BRAF expressed in Sf9 cells by ELISA based kinase assay; method in brief: as §1
T1 sequence (P15056 whole entry): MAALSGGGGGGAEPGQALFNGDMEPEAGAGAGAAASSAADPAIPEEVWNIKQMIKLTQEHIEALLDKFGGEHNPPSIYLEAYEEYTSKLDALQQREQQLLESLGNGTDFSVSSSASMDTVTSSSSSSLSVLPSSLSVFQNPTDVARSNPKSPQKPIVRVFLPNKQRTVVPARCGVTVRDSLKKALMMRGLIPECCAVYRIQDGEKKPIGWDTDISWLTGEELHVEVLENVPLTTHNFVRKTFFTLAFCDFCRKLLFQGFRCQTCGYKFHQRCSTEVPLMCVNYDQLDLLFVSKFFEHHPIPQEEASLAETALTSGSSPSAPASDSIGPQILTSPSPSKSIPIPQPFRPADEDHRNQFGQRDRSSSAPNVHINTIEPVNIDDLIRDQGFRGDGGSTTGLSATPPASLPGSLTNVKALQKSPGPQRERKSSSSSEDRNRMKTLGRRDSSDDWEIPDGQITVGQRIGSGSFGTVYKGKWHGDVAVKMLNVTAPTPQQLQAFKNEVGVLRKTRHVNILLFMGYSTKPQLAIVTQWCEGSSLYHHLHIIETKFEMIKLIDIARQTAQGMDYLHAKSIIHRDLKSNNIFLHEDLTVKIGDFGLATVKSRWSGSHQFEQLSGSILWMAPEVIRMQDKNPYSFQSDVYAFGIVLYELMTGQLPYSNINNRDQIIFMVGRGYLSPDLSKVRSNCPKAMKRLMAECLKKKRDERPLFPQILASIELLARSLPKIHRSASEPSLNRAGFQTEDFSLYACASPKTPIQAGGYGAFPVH

Homo sapiens [3] = species: Homo sapiens; assay: Selectivity ratio of IC50 for human 6x-His tagged wild type BRAF to IC50 for human 6x-His tagged BRAF V600E mutant
[4] = target: RAF proto-oncogene serine/threonine-protein kinase (Homo sapiens) (UniProt P04049); assay: Inhibition of CRAF assessed as residual activity at 1 uM by ELISA based kinase assay
Sequence of RAF proto-oncogene serine/threonine-protein kinase (Homo sapiens) (P04049 whole entry, the tested form may be a part): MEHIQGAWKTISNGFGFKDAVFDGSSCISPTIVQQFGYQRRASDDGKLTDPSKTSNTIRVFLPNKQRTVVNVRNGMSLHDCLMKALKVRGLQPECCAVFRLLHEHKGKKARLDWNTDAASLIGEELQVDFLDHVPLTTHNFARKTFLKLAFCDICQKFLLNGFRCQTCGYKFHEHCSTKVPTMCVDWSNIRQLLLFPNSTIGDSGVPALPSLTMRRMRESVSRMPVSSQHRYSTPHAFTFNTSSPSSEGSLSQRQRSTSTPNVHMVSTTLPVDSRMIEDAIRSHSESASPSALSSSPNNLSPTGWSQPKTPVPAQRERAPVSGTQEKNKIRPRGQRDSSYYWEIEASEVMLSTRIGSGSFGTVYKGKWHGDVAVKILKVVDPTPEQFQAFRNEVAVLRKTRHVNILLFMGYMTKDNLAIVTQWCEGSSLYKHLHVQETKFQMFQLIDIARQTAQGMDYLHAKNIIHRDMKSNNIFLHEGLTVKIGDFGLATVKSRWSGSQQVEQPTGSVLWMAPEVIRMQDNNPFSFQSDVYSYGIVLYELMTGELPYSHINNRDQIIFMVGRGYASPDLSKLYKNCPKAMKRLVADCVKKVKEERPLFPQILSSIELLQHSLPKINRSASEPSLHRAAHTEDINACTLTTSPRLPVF
Method in brief: (§2)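 Single-point ELISA kinase assay at 1 μM inhibitor, reading phospho-MEK on immobilized GST-MEK-His. CRAF at 20–30 nM enzyme with 100 μM ATP; BRAF WT or V600E kinase domain (Sf9-expressed, 6xHis) under the same assay conditions. Remaining activity reported as mean of n = 3.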

[5] = target: Phosphatidylinositol 4,5-bisphosphate 3-kinase catalytic subunit gamma isoform (Homo sapiens) (UniProt P48736); assay: Inhibition of PI3Kgamma assessed as residual activity at 1 uM
Sequence of Phosphatidylinositol 4,5-bisphosphate 3-kinase catalytic subunit gamma isoform (Homo sapiens) (P48736 whole entry, looked up, canonical isoform): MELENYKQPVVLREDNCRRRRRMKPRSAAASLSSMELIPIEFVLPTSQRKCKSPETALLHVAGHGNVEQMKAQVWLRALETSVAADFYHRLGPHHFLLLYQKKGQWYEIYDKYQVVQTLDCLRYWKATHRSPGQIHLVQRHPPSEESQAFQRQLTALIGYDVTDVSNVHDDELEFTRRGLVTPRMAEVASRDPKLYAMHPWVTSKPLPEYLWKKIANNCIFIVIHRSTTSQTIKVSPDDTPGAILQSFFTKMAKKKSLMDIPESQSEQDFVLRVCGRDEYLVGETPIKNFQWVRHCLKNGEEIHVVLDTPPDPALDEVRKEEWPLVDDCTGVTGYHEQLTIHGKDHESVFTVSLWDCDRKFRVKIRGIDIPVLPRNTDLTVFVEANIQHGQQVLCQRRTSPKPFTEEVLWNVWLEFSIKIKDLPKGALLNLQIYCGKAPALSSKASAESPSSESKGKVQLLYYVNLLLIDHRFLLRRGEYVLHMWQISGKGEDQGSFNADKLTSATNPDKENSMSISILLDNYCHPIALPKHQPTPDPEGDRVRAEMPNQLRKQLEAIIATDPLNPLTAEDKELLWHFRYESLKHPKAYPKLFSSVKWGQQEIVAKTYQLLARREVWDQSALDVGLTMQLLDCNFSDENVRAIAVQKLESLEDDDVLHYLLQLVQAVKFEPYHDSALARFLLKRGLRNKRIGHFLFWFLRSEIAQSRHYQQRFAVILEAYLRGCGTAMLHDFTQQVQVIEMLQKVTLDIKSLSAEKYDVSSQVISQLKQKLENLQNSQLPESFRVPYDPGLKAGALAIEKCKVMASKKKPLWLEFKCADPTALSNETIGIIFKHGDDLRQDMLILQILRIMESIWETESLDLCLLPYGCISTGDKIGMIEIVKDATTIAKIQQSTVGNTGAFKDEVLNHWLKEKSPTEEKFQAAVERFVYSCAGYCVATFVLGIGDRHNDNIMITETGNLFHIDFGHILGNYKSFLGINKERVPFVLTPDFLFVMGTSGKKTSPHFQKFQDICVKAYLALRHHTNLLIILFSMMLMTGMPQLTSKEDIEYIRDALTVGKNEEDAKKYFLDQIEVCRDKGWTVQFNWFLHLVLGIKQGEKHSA

[6] = target: Phosphatidylinositol 4,5-bisphosphate 3-kinase catalytic subunit alpha isoform (Homo sapiens) (UniProt P42336); assay: Inhibition of PI3Kalpha assessed as residual activity at 1 uM
Sequence of Phosphatidylinositol 4,5-bisphosphate 3-kinase catalytic subunit alpha isoform (Homo sapiens) (P42336 whole entry, canonical isoform): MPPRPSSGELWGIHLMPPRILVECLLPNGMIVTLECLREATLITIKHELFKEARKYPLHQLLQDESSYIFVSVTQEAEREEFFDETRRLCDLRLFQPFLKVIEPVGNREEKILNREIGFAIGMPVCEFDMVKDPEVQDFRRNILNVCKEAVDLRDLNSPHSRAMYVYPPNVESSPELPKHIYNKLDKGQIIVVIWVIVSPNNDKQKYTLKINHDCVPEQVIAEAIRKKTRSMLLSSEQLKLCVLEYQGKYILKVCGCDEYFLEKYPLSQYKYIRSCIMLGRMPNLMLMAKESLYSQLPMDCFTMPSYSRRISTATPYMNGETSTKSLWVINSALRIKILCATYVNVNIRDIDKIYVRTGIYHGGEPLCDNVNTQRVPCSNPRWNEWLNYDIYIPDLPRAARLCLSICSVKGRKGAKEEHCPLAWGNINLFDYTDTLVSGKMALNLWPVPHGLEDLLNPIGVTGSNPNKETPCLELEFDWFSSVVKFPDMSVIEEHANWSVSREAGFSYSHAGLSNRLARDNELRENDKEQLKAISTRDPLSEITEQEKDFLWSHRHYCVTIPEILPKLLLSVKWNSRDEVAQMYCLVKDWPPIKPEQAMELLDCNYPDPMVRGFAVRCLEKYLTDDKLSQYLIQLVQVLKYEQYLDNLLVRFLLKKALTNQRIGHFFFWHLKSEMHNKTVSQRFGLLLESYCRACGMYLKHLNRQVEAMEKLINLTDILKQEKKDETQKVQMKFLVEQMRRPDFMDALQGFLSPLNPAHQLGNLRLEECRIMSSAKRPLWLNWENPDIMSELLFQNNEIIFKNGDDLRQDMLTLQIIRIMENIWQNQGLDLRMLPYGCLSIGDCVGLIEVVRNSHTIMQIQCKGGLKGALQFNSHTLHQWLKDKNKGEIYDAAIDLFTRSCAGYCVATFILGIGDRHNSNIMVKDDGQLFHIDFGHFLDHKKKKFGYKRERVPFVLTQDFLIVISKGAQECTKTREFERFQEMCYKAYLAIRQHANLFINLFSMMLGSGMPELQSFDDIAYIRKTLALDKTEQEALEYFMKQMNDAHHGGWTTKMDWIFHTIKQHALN

[7] = Inhibition of GSK3 assessed as residual activity at 1 uM
[8] = target: Serine/threonine-protein kinase pim-1 (Homo sapiens) (UniProt P11309); assay: Inhibition of PIM1 assessed as residual activity at 1 uM
Sequence of Serine/threonine-protein kinase pim-1 (Homo sapiens) (P11309 whole entry, looked up): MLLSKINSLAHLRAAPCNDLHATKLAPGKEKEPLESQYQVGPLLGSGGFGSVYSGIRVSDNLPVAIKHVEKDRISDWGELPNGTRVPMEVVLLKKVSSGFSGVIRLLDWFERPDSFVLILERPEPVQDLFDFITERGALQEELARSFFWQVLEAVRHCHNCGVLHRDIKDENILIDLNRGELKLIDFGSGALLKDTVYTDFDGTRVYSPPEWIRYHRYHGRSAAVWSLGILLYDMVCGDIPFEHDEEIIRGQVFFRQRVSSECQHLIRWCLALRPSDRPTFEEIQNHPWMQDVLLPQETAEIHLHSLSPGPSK

[9] = target: Serine/threonine-protein kinase PAK 1 (Homo sapiens) (UniProt Q13153); assay: Inhibition of PAK1 assessed as residual activity at 1 uM
[10] = Inhibition of p70S6K assessed as residual activity at 1 uM by scintillation counter in presence of gamma-P32 ATP
Method in brief: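 p70S6K (20 nM) was preincubated with inhibitor at RT in 20 mM MOPS, 30 mM MgCl2, 0.8 μg/μL BSA, 5% DMSO, pH 7.0, with S6 kinase/Rsk2 peptide (3.6 μM). After 15 min, ATP was added to 100 μM with γ-32P ATP and run 30 min. Product was captured on P81 paper, washed with phosphoric acid, and counted by scintillation. Remaining activity was measured at 1 μM, mean of n = 3.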

[11] = target: T1, Serine/threonine-protein kinase B-raf; assay: Inhibition of human 6x-His tagged wild type BRAF expressed in Sf9 cells assessed as residual activity at 1 uM by ELISA based kinase assay; method in brief: as §2
[12] = tested on: Serine/threonine-protein kinase B-raf (Homo sapiens), P15056 [V600E]; assay: Inhibition of human 6x-His tagged BRAF V600E mutant expressed in Sf9 cells assessed as residual activity at 1 uM by ELISA based kinase assay; method in brief: as §2
Sequence of Serine/threonine-protein kinase B-raf (Homo sapiens), P15056 [V600E] (P15056 whole entry V600E): as the sequence (P15056 whole entry) above, with V600E counted along it

Homo sapiens [13] = species: Homo sapiens; assay: Antiproliferative activity against human 451LU cells harboring BRAF V600E mutant by MTS assay; type: functional, cell-based
Method in brief: (§3)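 451Lu melanoma cells were grown in DMEM with 5% FBS, and primary melanocytes (FOM) and fibroblasts (FF) were taken from neonatal foreskin epidermis. Cells were seeded at 5000/well, left to adhere overnight, then exposed to rising compound doses or DMSO for 72 h. Read-out was MTS absorbance at 490 nm, normalized to DMSO wells. At least 4 wells per condition; experiment done in triplicate.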

FOM = assay: Antiproliferative activity against human FOM cells by MTS assay; type: functional, cell-based; method in brief: as §3
FF2508 = assay: Antiproliferative activity against human FF2508 cells by MTS assay; type: functional, cell-based; method in brief: as §3
[14] = tested on: Serine/threonine-protein kinase B-raf (Homo sapiens), P15056 [V600E]; assay: Inhibition of B-Raf V600E mutant-mediated MEK phosphorylation in human 451LU cells by Western blotting

Sequence of Serine/threonine-protein kinase B-raf (Homo sapiens, UniProt P15056, V600E) (P15056 2-766 V600E limits assumed): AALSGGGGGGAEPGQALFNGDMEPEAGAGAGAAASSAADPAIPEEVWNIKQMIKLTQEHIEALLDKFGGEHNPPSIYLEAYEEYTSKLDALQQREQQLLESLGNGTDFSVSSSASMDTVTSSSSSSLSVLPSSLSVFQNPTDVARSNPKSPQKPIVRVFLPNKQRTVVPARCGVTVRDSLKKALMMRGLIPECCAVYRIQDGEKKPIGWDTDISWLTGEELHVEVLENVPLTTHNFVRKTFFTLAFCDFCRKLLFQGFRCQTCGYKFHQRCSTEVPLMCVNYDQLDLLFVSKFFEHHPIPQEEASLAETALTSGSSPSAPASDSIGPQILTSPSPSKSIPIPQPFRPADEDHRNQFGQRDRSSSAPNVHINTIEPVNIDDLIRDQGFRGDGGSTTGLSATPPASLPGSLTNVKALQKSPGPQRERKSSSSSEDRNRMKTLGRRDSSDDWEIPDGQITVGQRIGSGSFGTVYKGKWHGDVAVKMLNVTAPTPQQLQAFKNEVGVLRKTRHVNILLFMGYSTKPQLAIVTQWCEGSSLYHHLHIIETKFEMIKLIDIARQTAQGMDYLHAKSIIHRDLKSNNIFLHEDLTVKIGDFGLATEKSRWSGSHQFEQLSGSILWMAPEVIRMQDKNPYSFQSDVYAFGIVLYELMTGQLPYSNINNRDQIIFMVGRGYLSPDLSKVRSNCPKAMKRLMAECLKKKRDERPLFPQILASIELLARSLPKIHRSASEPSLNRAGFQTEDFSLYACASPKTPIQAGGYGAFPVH

IC50 [1] [nM] | IC50 [2] [nM] | Compound | further results
190 | 230 | O=C1C(Sc2ncn[nH]2)=C/C(=N\S(=O)(=O)c2cccs2)c2ccccc21 | 
6100 | 9000 | O=S(=O)(Nc1ccc(O)c2ccccc12)c1cccs1 | 
3600 | 5800 | O=S(=O)(Nc1cc(Sc2ncn[nH]2)c(O)c2ccccc12)c1c(F)ccc(N(Cc2ccccc2)Cc2ccccc2)c1F | 
700 | 3000 | COc1cc(C(Nc2ccccn2)c2cc(Cl)c3cccnc3c2O)cc(Br)c1O (stereo not drawn) | Ratio IC50 (Homo sapiens [3]): 2
 |  | O=S(=O)(Nc1cc(Sc2ncn[nH]2)c(O)c2ccccc12)c1ccc(-c2ccccc2)cc1 | Activity [4]: 60%; Activity [5]: 75%; Activity [6]: 75%; Activity [7]: 75%; Activity [8]: 75%; Activity [9]: 75%; Ratio IC50 (Homo sapiens [3]): 2; Activity [10]: 75%; Activity [11]: < 10%; Activity [12]: < 10%; Activity (Homo sapiens [13]): Active; Activity (FOM): inactive; Activity (FF2508): inactive; inhibition [14]: Active
670 | 680 | O=C1CCC(=O)N1c1ccc(F)c(S(=O)(=O)Nc2cc(Sc3ncn[nH]3)c(O)c3ccccc23)c1F | 
140 | 270 | CC(=O)N1CCc2cc(S(=O)(=O)Nc3cc(Sc4nc[nH]n4)c(O)c4ccccc34)ccc21 | 
150 | 400 | O=S(=O)(Nc1cc(Sc2nc[nH]n2)c(O)c2ccccc12)c1ccc2ccccc2c1 | 
250 | 320 | Cn1nnnc1Sc1cc(NS(=O)(=O)c2cccs2)c2ccccc2c1O | 
1600 | 2100 | CCCCCCCCCCS(=O)(=O)Nc1cc(Sc2nnc[nH]2)c(O)c2ccccc12 | 
80 | 220 | O=S(=O)(Nc1cc(Sc2nnc[nH]2)c(O)c2ccccc12)c1ccc(-c2ccccc2)cc1 | 
120 | 170 | O=S(=O)(Nc1cc(Sc2ncc[nH]2)c(O)c2ccccc12)c1cccs1 | Ratio IC50 (Homo sapiens [3]): 2
280 | 570 | O=S(=O)(Nc1cc(Sc2ccccc2)c(O)c2ccccc12)c1cccs1 | 
720 | 1660 | CCCCCCCCS(=O)(=O)Nc1cc(Sc2nnc[nH]2)c(O)c2ccccc12 | 
600 | 400 | Cc1cc(C)c2c(=O)n(C(=O)c3cccs3)sc2n1 | 
320 | 340 | O=S(=O)(Nc1cc(Br)c(O)c2ccccc12)c1cccs1 | 
300 | 900 | O=C(/C=C/S(=O)(=O)c1ccc(Cl)cc1)c1ccc(F)cc1 | Ratio IC50 (Homo sapiens [3]): 2
190 | 350 | O=S(=O)(Nc1cc(Sc2ccccn2)c(O)c2ccccc12)c1cccs1 | 
380 | 450 | O=S(=O)(Nc1cc(Cl)c(O)c2ccccc12)c1cccs1 | 
210 | 190 | O=S(=O)(Nc1cc(Sc2nc[nH]n2)c(O)c2ccccc12)c1ccc(C(F)(F)F)cc1 | 
520 | 590 | O=S(=O)(Nc1cc(Sc2ncn[nH]2)c(O)c2ccccc12)c1c(F)c(F)c(F)c(F)c1F | 
900 | 4000 | COc1ccc(C(c2ccc3cccnc3c2O)N2CCOCC2)cc1 (stereo not drawn) | Ratio IC50 (Homo sapiens [3]): 2
140 |  | CC(=O)Nc1ccc(S(=O)(=O)Nc2cc(Sc3nc[nH]n3)c(O)c3ccccc23)cc1 | 
800 | 2000 | Oc1c(C(Nc2cccnc2)c2ccsc2)ccc2cccnc12 (stereo not drawn) | Ratio IC50 (Homo sapiens [3]): 2
 |  | CC(=O)Nc1ccc(S(=O)(=O)Nc2cc(Sc3ncn[nH]3)c(O)c3ccccc23)cc1 | Ratio IC50 (Homo sapiens [3]): 2
720 | 1470 | O=S(=O)(Nc1cc(Sc2cnn[nH]2)c(O)c2ccccc12)c1cccs1 | 
 | 800 | Oc1c(C(Nc2ccccn2)c2ccco2)cc(Cl)c2cccnc12 (stereo not drawn) | 
